Columns and labels:
[1] = target: Cholinesterase (Homo sapiens, UniProt P06276); assay: Inhibition constant against human Butyrylcholinesterase (hBuChE) using butyrylthiocholine (BuTCh) as substrate
[2] = target: T1, Cocaine esterase (Homo sapiens, UniProt O00748); assay: Inhibition constant against human intestinal carboxylesterase 2 (hiCE) using nitrophenyl acetate (o-NPA) as substrate
T1 sequence (O00748 whole entry): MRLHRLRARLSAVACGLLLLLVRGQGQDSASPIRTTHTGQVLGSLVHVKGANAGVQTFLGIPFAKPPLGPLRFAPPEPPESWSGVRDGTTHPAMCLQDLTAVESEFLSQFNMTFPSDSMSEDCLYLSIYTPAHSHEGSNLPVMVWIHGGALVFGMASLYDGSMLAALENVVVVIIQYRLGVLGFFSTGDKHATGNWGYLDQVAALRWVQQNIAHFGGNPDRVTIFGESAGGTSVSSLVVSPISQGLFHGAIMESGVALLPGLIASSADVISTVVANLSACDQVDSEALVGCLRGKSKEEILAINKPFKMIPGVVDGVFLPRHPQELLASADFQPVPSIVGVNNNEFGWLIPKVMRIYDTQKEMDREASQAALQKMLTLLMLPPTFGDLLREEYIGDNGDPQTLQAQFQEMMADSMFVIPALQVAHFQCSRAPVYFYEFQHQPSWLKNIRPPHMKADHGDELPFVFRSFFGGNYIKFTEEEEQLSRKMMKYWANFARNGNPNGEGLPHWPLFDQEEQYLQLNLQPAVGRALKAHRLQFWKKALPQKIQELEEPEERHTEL

[3] = target: T2, Liver carboxylesterase 1 (Oryctolagus cuniculus, UniProt P12337); assay: Inhibition constant against rabbit liver carboxylesterase (rCE) using nitrophenyl acetate (o-NPA) as substrate
T2 sequence (P12337 whole entry): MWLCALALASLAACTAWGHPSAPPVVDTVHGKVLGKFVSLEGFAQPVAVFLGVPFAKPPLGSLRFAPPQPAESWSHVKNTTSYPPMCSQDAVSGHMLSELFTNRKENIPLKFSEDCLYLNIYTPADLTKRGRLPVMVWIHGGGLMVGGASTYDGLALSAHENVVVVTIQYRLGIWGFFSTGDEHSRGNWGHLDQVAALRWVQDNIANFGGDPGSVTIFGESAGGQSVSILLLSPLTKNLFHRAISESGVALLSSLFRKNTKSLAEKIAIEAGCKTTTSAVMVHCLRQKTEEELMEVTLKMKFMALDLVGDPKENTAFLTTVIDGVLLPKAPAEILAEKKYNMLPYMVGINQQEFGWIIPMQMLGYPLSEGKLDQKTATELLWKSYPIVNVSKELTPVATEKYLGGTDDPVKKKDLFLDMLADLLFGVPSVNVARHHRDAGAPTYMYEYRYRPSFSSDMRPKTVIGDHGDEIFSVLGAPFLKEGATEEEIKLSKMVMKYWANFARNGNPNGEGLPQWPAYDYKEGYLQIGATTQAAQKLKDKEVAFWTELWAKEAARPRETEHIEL
How it was run: (§1)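 Pure rCE prepared per earlier work. Spectrophotometric multiwell assay with 3mM o-NPA. Inhibitor and substrate were dispensed first, then enzyme was added. A420 was read every 15 s for 5 min and compared with no-inhibitor wells. Inhibitor range started at 1 pM. Duplicates, with 50 µM BNPP and DMSO/no-enzyme controls. Ki came from a partially competitive inhibition equation fit.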

[4] = target: Acetylcholinesterase (Homo sapiens, UniProt P22303); assay: Inhibition constant against human Acetylcholinesterase (hAcChE) using acetylthiocholine (AcTCh) as substrate
Sequence of Acetylcholinesterase (P22303 whole entry): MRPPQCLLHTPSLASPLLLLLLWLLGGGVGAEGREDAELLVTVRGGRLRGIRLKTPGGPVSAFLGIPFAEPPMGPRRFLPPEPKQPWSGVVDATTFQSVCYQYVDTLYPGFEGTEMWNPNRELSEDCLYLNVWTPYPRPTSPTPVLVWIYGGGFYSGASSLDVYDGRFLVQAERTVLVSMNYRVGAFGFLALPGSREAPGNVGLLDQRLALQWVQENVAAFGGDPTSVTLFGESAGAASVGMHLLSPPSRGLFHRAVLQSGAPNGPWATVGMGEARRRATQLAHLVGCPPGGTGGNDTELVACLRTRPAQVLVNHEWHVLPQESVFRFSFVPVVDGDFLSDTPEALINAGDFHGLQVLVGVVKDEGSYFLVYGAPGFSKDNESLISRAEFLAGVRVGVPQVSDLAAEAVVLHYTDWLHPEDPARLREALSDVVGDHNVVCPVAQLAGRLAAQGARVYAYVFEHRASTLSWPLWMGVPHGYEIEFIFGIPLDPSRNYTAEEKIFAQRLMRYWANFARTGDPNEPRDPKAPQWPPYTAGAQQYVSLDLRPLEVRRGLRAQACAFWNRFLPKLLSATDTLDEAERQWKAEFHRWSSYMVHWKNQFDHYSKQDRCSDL

[5] = target: T3, Liver carboxylesterase 1 (Homo sapiens, UniProt P23141); assay: Inhibition constant against human liver carboxylesterase 1 (hCE1) using nitrophenyl acetate (o-NPA) as substrate
T3 sequence (P23141 whole entry): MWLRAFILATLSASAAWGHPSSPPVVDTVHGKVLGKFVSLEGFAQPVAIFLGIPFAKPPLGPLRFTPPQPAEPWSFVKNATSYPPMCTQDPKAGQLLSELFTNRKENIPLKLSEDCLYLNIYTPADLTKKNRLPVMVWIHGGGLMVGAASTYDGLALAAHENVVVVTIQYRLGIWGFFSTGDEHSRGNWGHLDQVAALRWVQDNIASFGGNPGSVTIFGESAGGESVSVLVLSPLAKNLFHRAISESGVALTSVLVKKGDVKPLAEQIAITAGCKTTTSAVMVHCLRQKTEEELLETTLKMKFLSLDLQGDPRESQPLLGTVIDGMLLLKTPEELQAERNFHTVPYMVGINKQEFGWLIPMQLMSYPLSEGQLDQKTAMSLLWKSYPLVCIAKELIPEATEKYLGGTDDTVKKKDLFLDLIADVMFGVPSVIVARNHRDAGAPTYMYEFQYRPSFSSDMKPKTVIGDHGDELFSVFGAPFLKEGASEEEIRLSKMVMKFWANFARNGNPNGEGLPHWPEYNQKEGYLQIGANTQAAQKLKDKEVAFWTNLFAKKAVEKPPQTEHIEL

[6] = target: T3, Liver carboxylesterase 1; assay: Inhibition constant against human liver carboxylesterase 1 using 4-MUA (4-methylumbelliferone acetate)
How it was run: (§2)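 Pure enzyme (hCE1 or rabbit CE) was incubated with 0.75 mM 4-methylumbelliferone acetate in 50 mM Hepes, pH 7.4. Inhibitor dilution series were run, and Ki was obtained by fitting fractional inhibition to a partially competitive inhibition equation.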

[7] = target: T2, Liver carboxylesterase 1; assay: Inhibition constant against rabbit liver carboxylesterase using CPT-11
How it was run: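 Purified rabbit CE was used with CPT-11 as the substrate. CPT-11 and SN-38 were quantified by HPLC with fluorescence detection.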

[8] = target: T2, Liver carboxylesterase 1; assay: Inhibition constant against rabbit liver carboxylesterase using 4-MUA (4-methylumbelliferone acetate)
How it was run: as §2, with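 “7.4. 4-Methylumbelliferone release was read fluorimetrically (excitation 365 nm, emission 460 nm) over 1 min, where the rate was linear.” for “7.4.”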

[9] = target: T3, Liver carboxylesterase 1; assay: Inhibition constant against human liver carboxylesterase 1 using o-NPA (nitrophenyl acetate)
How it was run: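 Purified hCE1 was assayed in multiwell plates with 3 mM o-nitrophenyl acetate, with enzyme added last. Absorbance change at 420 nm was read every 15 s for 5 min and compared with no-inhibitor wells. Inhibitor concentrations started at 1 pM, and assays were run in duplicate with 50 µM BNPP and DMSO/no-enzyme controls. Ki came from fitting to a partially competitive inhibition equation.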

[10] = target: T2, Liver carboxylesterase 1; assay: Inhibition constant against rabbit liver carboxylesterase using o-NPA (nitrophenyl acetate); how it was run: as §1

Sequence of Cholinesterase (P06276 whole entry): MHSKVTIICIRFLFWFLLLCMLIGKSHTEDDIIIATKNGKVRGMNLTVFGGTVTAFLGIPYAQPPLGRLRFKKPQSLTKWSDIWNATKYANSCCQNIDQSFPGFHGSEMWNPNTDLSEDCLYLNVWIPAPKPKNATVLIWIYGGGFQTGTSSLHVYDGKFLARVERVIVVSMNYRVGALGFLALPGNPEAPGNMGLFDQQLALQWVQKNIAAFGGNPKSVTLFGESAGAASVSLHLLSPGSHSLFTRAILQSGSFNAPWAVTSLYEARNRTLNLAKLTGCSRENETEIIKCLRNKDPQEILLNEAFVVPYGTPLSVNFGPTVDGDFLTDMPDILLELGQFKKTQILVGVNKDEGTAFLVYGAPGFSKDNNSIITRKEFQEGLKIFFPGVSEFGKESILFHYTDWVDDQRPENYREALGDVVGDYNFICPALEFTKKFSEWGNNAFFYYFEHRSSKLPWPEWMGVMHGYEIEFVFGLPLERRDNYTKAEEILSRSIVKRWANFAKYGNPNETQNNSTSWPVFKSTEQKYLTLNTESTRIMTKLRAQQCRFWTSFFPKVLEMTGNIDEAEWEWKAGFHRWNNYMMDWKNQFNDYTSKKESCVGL

Compound `O=C1CCCCC1=O` has a Ki [1] greater than 100 µM, a Ki [2] greater than 100 µM and a Ki [3] greater than 100 µM. The Ki [4] was greater than 100 µM and the Ki [5] was greater than 100 µM.

`[O-][S+](Cc1ccccc1)Cc1ccccc1` was tested, and the Ki [1] was greater than 100 µM, the Ki [2] was greater than 100 µM and the Ki [3] was greater than 100 µM. The Ki [4] was greater than 100 µM and the Ki [5] was greater than 100 µM.

With `CC1CCCC(=O)C1=O` (centres undefined) the Ki [1] was greater than 100 µM, the Ki [2] was greater than 100 µM and the Ki [3] was greater than 100 µM. For the same compound, the Ki [4] was greater than 100 µM and the Ki [5] was greater than 100 µM.

`CC(=O)CC(C)=O` gave a Ki [1] greater than 100 µM, a Ki [2] greater than 100 µM and a Ki [3] greater than 100 µM. It also gave a Ki [4] greater than 100 µM and a Ki [5] greater than 100 µM.

`CN(C)c1ccc(C(=O)C(=O)c2ccc(N(C)C)cc2)cc1` showed a Ki [3] of 2.15 µM.

`CC1C(=O)CCCC1=O` was tested, and the Ki [1] was greater than 100 µM, the Ki [2] was greater than 100 µM and the Ki [3] was greater than 100 µM. It also gave a Ki [4] greater than 100 µM and a Ki [5] greater than 100 µM.

`CC1CC(C)(C)CC(=O)C1=O` (centres undefined) gave a Ki [1] greater than 100 µM, a Ki [2] greater than 100 µM and a Ki [3] greater than 100 µM. It also gave a Ki [4] greater than 100 µM and a Ki [5] greater than 100 µM.

`Cc1ccc(C(=O)C(=O)c2ccccc2)cc1[N+](=O)[O-]` was tested, and the Ki [6] was 7.5 nM, the Ki [7] was 0.0241 µM and the Ki [8] was 0.004 µM. It also gave a Ki [9] of 0.295 µM and a Ki [3] of 0.0119 µM.

For `O=C(C(=O)c1ccc(Cl)cc1)c1ccc(Cl)cc1`, the Ki [6] was 1.6 nM, the Ki [7] was 0.043 µM and the Ki [8] was 0.0013 µM. For the same compound, the Ki [9] was 0.182 µM, the Ki [3] was 0.0095 µM and the Ki [10] was 0.0095 µM. It also gave a Ki [5] of 0.182 µM.

Compound `O=C(C(=O)c1ccc(Cl)cc1)c1ccccc1` has a Ki [6] of 5.4 nM, a Ki [7] of 0.0525 µM and a Ki [8] of 0.0017 µM. For the same compound, the Ki [9] was 0.0474 µM and the Ki [3] was 0.0239 µM.

With `CC(=O)C(=O)c1ccccc1` the Ki [1] was greater than 100 µM, the Ki [3] was 4.93 µM and the Ki [4] was greater than 100 µM. The Ki [5] was 5.27 µM.

`CN(C)c1ccc(C(O)C(=O)c2ccccc2)cc1` (centres undefined) gave a Ki [1] greater than 100 µM, a Ki [2] greater than 100 µM and a Ki [3] greater than 100 µM. The Ki [4] was greater than 100 µM and the Ki [5] was greater than 100 µM.

`O=C(O)c1ccc(C(=O)c2ccccc2)cc1` gave a Ki [1] greater than 100 µM, a Ki [2] greater than 100 µM and a Ki [3] greater than 100 µM. The Ki [4] was greater than 100 µM and the Ki [5] was greater than 100 µM.

In the case of `CC1NC(=O)C(=O)OC1C` (centres undefined), the Ki [1] is reported as greater than 100 µM, the Ki [2] is reported as greater than 100 µM and the Ki [3] is reported as greater than 100 µM. It also gave a Ki [4] greater than 100 µM and a Ki [5] greater than 100 µM.

For `Cc1ccc(C(=O)C(=O)c2ccccc2)cc1C`, the Ki [6] was 18.8 nM, the Ki [7] was 0.24 µM and the Ki [8] was 0.0044 µM. For the same compound, the Ki [9] was 0.0991 µM and the Ki [3] was 0.108 µM.

`O=C(C(=O)c1ccc(Br)cc1)c1ccc(Br)cc1` showed a Ki [6] of 0.029 nM, a Ki [7] of 0.025 µM and a Ki [8] of 0.00017 µM. For the same compound, the Ki [3] was 0.0041 µM.

`O=C(C(=O)c1ccc(C(=O)C(=O)c2ccccc2)cc1)c1ccccc1` gave a Ki [7] of 0.0141 µM, a Ki [8] of 0.0021 µM and a Ki [3] of 0.0061 µM.

`CC1C(=O)CCC1=O` showed a Ki [1] greater than 100 µM, a Ki [2] greater than 100 µM and a Ki [3] greater than 100 µM. For the same compound, the Ki [4] was greater than 100 µM and the Ki [5] was greater than 100 µM.

Reference: ChEMBL document CHEMBL1143603, “Identification and characterization of novel benzil (diphenylethane-1,2-dione) analogues as inhibitors of mammalian carboxylesterases” (J Med Chem, 2005)
